Results published in ChEMBL document CHEMBL1150350, “Evaluation of the amino acid binding site of Mycobacterium tuberculosis glutamine synthetase for drug discovery” (Bioorg Med Chem, 2008).
Active and inactive are the calls of the source. No cut-off for these calls is given here.

What was measured:
[1] = test system: Mycobacterium tuberculosis; settings: at 1 mM
[2] = test system: Mycobacterium tuberculosis; assay: Inhibition of Mycobacterium tuberculosis glutamine synthetase at 1 mM in DMSO
Summary of the method: (§1)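 Compound from a DMSO stock (2% v/v DMSO final) was preincubated 20 min at RT with unadenylylated MtGS (7 nM subunit) in 50 mM HEPES-HCl pH 7.5, 25 mM MgCl2, 1 mM ATP and 30 mM NH4Cl. Started with 10 mM L-glutamate, 60 min at RT. Phosphate read at 635 nm, corrected by a compound-background plate lacking GS and ATP. Triplicate, % vs uninhibited enzyme.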

Glutamine synthetase [3] = target: T1, Glutamine synthetase (Salmonella typhimurium (strain LT2 / SGSC1412 / ATCC 700720), UniProt P0A1P6); assay: Inhibition of Salmonella Typhimurium glutamine synthetase by transferase assay; parameters: species or system Salmonella enterica subsp. enterica serovar Typhimurium
T1 sequence (P0A1P6 whole entry): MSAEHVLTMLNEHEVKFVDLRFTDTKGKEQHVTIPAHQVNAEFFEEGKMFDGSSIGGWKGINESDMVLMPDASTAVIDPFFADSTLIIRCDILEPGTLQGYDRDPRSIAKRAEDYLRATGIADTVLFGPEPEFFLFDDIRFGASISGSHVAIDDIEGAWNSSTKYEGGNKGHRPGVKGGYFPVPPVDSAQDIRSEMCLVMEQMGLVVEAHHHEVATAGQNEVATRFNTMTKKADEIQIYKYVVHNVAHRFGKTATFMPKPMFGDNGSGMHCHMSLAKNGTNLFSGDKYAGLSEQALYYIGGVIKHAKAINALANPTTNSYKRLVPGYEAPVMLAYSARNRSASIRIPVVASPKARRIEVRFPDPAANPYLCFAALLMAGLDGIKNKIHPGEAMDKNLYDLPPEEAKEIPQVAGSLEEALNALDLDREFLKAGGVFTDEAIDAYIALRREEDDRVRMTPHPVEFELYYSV

[4] = Inhibition of Mycobacterium tuberculosis glutamine synthetase by transferase assay
Ovis aries [5] = organism: Ovis aries; assay: Inhibition of sheep brain glutamine synthetase at 0.5 mM by transferase assay
[6] = target: T2, Glutamine synthetase (Glycine max) (UniProt Q43760); assay: Inhibition of soybean glutamine synthetase at 0.5 mM by transferase assay
T2 sequence (whole entry): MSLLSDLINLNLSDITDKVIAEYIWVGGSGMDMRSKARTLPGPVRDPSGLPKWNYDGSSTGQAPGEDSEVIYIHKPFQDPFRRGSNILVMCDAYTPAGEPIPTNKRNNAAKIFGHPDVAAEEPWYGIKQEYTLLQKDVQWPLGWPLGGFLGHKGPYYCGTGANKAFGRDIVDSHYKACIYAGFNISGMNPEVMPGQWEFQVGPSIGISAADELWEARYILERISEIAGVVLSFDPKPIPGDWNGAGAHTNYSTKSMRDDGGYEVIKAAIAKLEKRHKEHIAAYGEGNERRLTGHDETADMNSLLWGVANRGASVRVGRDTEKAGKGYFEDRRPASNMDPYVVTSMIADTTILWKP

[7] = test system: Mycobacterium tuberculosis; assay: Activation of Mycobacterium tuberculosis glutamine synthetase at 1 mM in water
Summary of the method: (§2)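 Unadenylylated MtGS from an E. coli expression strain, 7 nM subunit, in 50 mM HEPES-HCl pH 7.5 with 25 mM MgCl2, 1 mM ATP and 30 mM NH4Cl. Compound (water stock) was preincubated 20 min at RT, then 10 mM L-glutamate was added and the reaction run 60 min at RT. Released Pi was read at A635 minus a no-GS/no-ATP background. Triplicate; % of uninhibited; t-test, p<0.1.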

[8] = test system: Mycobacterium tuberculosis; assay: Inhibition of Mycobacterium tuberculosis glutamine synthetase at 0.50 mM in water
Summary of the method: as §2

[9] = test system: Mycobacterium tuberculosis; assay: Inhibition of Mycobacterium tuberculosis glutamine synthetase at 0.75 mM in DMSO
Summary of the method: as §1

[10] = test system: Mycobacterium tuberculosis; assay: Activation of Mycobacterium tuberculosis glutamine synthetase at 0.50 mM in water
Summary of the method: as §2

Ovis aries [11] = organism: Ovis aries; assay: Inhibition of sheep brain glutamine synthetase at 25 mM
[12] = Inhibition of Escherichia coli glutamine synthetase by transferase assay
Escherichia coli = assay: Inhibition of Escherichia coli glutamine synthetase at 1.1 mM
[13] = test system: Mycobacterium tuberculosis; assay: Inhibition of Mycobacterium tuberculosis glutamine synthetase at 0.90 mM in water
Summary of the method: as §2

[14] = test system: Mycobacterium tuberculosis; assay: Inhibition of Mycobacterium tuberculosis glutamine synthetase at 0.20 mM in water
Summary of the method: as §2

[15] = test system: Mycobacterium tuberculosis; assay: Inhibition of Mycobacterium tuberculosis glutamine synthetase at 0.93 mM in water
Summary of the method: as §2

[16] = Inhibition of sheep brain glutamine synthetase by transferase assay; parameters: species or system Ovis aries
Glutamine synthetase [17] = target: T3, Glutamine synthetase (Glycine max, UniProt Q43760); assay: Inhibition of soybean glutamine synthetase by transferase assay
T3 sequence (Q43760 whole entry): T2 sequence (whole entry)

Structure (SMILES): C[S+]([O-])c1cccc(N[C@@H](CO)C(=O)O)c1 (some centres undefined)
- inhibition [1]: 13%

Structure (SMILES): NC[C@H](O)CC[C@H](N)C(=O)O
- inhibition [2]: 56%
- Ki (Glutamine synthetase [3]): 40 µM
- IC50 [4]: 610 µM
- inhibition (Ovis aries [5]): 22%
- inhibition [6]: 21%
- inhibition [1]: 58%

Structure (SMILES): O=C(O)CNc1cccc(C(=O)O)c1
- Activity [7]: Active

Structure (SMILES): CSc1cccc(N[C@H](CO)C(=O)O)c1
- Activity [8]: inactive

Structure (SMILES): O=C(O)c1cccc(N[C@H](CO)C(=O)O)c1
- Activity [7]: Active

Structure (SMILES): N[C@@H](CCCP(=O)(O)O)C(=O)O
- Activity [9]: inactive

Structure (SMILES): O=C(O)CNc1ccc(O)c(S(=O)(=O)O)c1
- inhibition [1]: 48%

Structure (SMILES): CSc1cccc(N[C@@H](CO)C(=O)O)c1
- Activity [10]: Active

Structure (SMILES): C[S+]([O-])CC[C@H](N)C(=O)O (some centres undefined)
- inhibition (Ovis aries [11]): 11%

Structure (SMILES): CCOP(=O)(OCC)c1cccc(N[C@@H](CO)C(=O)O)c1
- Activity [7]: Active

Structure (SMILES): N[C@@H](CCP(=O)(O)O)C(=O)O
- Ki [12]: 54 µM
- inhibition (Escherichia coli): 61%

Structure (SMILES): CSc1cccc(NCC(=O)O)c1
- Activity [13]: inactive

Structure (SMILES): C[S+]([O-])c1cccc(NCC(=O)O)c1 (centres undefined)
- inhibition [1]: 30%

Structure (SMILES): CCOP(=O)(OCC)c1cccc(N[C@H](CO)C(=O)O)c1
- Activity [7]: Active

Structure (SMILES): O=C(O)c1cccc(NC(=O)c2nc[nH]n2)c1
- inhibition [2]: 26%

Structure (SMILES): NC(Cc1ccccc1CP(=O)(O)O)C(=O)O (centres undefined)
- Activity [14]: inactive

Structure (SMILES): NS(=O)(=O)c1cccc(N[C@@H](CO)C(=O)O)c1
- Activity [7]: Active

Structure (SMILES): O=C(O)c1cccc(N[C@@H](CO)C(=O)O)c1
- Activity [7]: Active

Structure (SMILES): NC(Cc1ccc(CP(=O)(O)O)cc1)C(=O)O (centres undefined)
- Activity [15]: inactive

Structure (SMILES): CS(=O)(=O)CC[C@H](N)C(=O)O
- inhibition (Ovis aries [11]): 67%
- inhibition [1]: 33%

Structure (SMILES): CP(=O)(O)CCC(N)C(=O)O (racemic) [GLUFOSINATE]
- IC50 [4]: 1.9 µM

Structure (SMILES): CCOP(=O)(OCC)c1cccc(NCC(=O)O)c1
- inhibition [2]: 42%

Structure (SMILES): NS(=O)(=O)c1ccc2[nH]c(=O)[nH]c2c1
- inhibition [2]: 24%

Structure (SMILES): N[C@@H](CCNO)C(=O)O
- Ki [16]: 7 µM
- Ki (Glutamine synthetase [17]): 21 µM
- inhibition [1]: 26%

Structure (SMILES): NS(=O)(=O)c1cccc(N[C@H](CO)C(=O)O)c1
- inhibition [1]: 33%
